This is an account of results in ChEMBL document CHEMBL1149397, “Trace amine-associated receptor agonists: synthesis and evaluation of thyronamines and related analogues” (J Med Chem, 2006).

Activity calls are given as the source filed them. No cut-off for these calls is given here.

Assay [1] deals with Trace amine-associated receptor 1 (Mus musculus, UniProt Q923Y8). The assay can be described thus: Activity at mouse TAAR1 by measuring cAMP accumulation in HEK293 cells. The format is functional, cell-based. The essentials:
(§1)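 HEK293 cells stably transfected with rat or mouse TAAR1, harvested and preincubated in Krebs-Ringer-HEPES with 200 µM IBMX. Then 1 h at 37 °C in KRH with 100 µM IBMX plus test compound, forskolin (10 µM) or DMSO vehicle. cAMP was measured by [³H]cAMP competitive binding after boiling, as % of forskolin control. EC₅₀ came from concentration-response curves, triplicate runs, averaged over experiments.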
Background: Changes in cAMP serve as a functional read-out for many G protein-coupled receptors.

For assay [2], the target named is Trace amine-associated receptor 1 (Rattus norvegicus, UniProt Q923Y9). Briefly: Activity at rat TAAR1 by measuring cAMP accumulation in HEK293 cells. The format is functional, cell-based. The essentials:
as §1

For assay [3], the system named is Mus musculus. The assay can be described thus: Efficacy for hypothermia induction in ip dosed C57BL/6J mice. The assay is classed as functional. In a few lines:
(§2)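 Male C57BL/6J mice, about 7-10 weeks old, dosed i.p. at 2, 10, 25 or 50 mg/kg. Vehicle was 100% DMSO, or 60-65% DMSO in saline for some compounds. Rectal temperature was taken before dosing and at 30, 60, 120, 180, 240 and 1440 min, with room at 19-21 °C. Groups were 2-4 mice, analysed by two-way ANOVA with Bonferroni post hoc tests (P < 0.05).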

Assay [4] has as its system Mus musculus. Briefly: Hypothermia induction in C57BL/6J mice at 50 mg/kg, ip. The format is functional, organism-based. More on the design: dose 50 mg/kg. The essentials:
as §2

The EC50 is the concentration giving half of the maximal effect. Lower therefore signals a more potent agent. The term ED50 denotes the midpoint of the dose-response relation.

Trace amine-associated receptor 1 (Mus musculus, UniProt Q923Y8), sequence (Q923Y8 whole entry): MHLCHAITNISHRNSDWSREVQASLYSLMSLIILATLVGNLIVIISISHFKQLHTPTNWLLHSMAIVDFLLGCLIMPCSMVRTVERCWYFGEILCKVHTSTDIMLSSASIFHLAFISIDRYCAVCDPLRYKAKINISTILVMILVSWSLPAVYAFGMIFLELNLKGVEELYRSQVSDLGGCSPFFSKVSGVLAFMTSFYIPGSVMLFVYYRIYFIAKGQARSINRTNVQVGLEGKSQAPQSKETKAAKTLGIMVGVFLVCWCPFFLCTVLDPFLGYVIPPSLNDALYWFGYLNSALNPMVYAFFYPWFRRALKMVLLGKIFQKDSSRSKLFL
Trace amine-associated receptor 1 (Rattus norvegicus, UniProt Q923Y9), sequence (Q923Y9 whole entry): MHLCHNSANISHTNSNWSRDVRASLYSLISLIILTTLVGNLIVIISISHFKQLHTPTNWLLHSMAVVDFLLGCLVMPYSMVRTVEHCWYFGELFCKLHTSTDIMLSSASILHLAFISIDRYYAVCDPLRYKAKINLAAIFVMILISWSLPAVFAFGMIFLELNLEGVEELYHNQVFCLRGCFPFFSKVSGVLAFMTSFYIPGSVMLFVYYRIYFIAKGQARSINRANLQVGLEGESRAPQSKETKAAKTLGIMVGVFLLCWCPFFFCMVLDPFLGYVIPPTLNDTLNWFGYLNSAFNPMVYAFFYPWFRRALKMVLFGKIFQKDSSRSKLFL

With `NCCc1ccc(OCC(=O)c2ccccc2)cc1`, the EC50 in assay [1] was found to be 83 nM; in assay [2] it was 309 nM.
For `NCCc1cc(I)c(Oc2ccc(O)cc2)c(I)c1`, the EC50 in assay [1] came out at 371 nM.
With `c1ccc(CNCCc2ccc(OCc3ccccc3)cc2)cc1`, the 50% effective concentration (EC50) in assay [1] and in assay [2] was over 1000 nM throughout.
Regarding `CN(C)CCc1ccc(OCc2ccccc2)cc1`, the EC50 in assay [1] was 192 nM; in assay [2], over 1000 nM.
As to `NCCc1ccc(Oc2ccccc2)cc1`, the EC50 is 296 nM in assay [1] and 38 nM in assay [2].
Regarding `NCCc1ccc(OCc2ccccc2)cc1`, the 50% effective concentration (EC50) in assay [1] was 168 nM; in assay [2], 209 nM.
In the same order, the values of `NCCc1ccc(OCc2ccc(C(F)(F)F)cc2)c(I)c1` are 284 nM and over 1000 nM.
For `NCCc1cc(I)c(Oc2cc(I)c(O)c(I)c2)c(I)c1`, the EC50 in assay [1] was over 1000 nM.
For the compound `CCCNCCc1ccc(OCc2ccccc2)cc1`, the EC50 in assay [1] and in assay [2] was over 1000 nM throughout.
On to `NCCc1ccc(Oc2ccccc2)c(I)c1`, for which the 50% effective concentration (EC50) in assay [1] stood at 35 nM; in assay [2], 2.4 nM. Besides, the ED50 with Mus musculus [3] came to 30 µmol/kg. The result with Mus musculus [4] was Active.
Take `NCCc1ccc(OCc2ccc(F)cc2)cc1`: the results for the EC50 in assay [1] and in assay [2] were 38.5 nM and 72 nM, respectively.
For the compound `CCNCCc1ccc(OCc2ccccc2)cc1`, the concentration giving a half-maximal response (EC50) in assay [1] was 71 nM; in assay [2], over 1000 nM.
As for `Cc1cc(CCN)ccc1Oc1ccc(O)cc1`, the results for the EC50 in assay [1] and in assay [2] were 116 nM and 33 nM, respectively. Further, in the assay on Mus musculus [4], the outcome was Active.
On to `NCCc1ccc(OCc2ccccc2)c(I)c1`, for which the EC50 in assay [1] came to 221 nM; in assay [2] it was 77 nM.
In the case of `NCCc1ccc(OCCCc2ccccc2)cc1`, the concentration giving a half-maximal response (EC50) was found to be 102 nM in assay [1] and 89 nM in assay [2].
For `COc1cc(COc2ccc(CCN)cc2)cc(OC)c1`, the values for the EC50 in assay [1] and in assay [2] were 123 nM and 333 nM, respectively.
`Cc1cc(C)cc(COc2ccc(CCN)cc2)c1`: the EC50 was 98 nM in assay [1] and 137 nM in assay [2].
In turn, `NCCc1cc(I)c(Oc2ccc(O)c(I)c2)c(I)c1` showed a concentration for a half-maximal effect (EC50) in assay [1] of over 1000 nM.
Take `NCCc1ccc(Oc2ccc(O)c(I)c2)cc1`: the EC50 in assay [1] was over 1000 nM; in assay [2], 800 nM.
Consider `CNCCc1ccc(Oc2ccc(OC)cc2)c(I)c1`, for which the results for the EC50 in assay [1] and in assay [2] were over 1000 nM and 107 nM, respectively.
In the same order, the values of `COc1cccc(COc2ccc(CCN)cc2)c1` are 194 nM and 141 nM.
With `CNCCc1ccc(OCc2ccccc2)cc1`, the values for the EC50 in assay [1] and in assay [2] were 54 nM and 119 nM, respectively.
`NCCc1ccc(OCc2ccc([N+](=O)[O-])cc2)cc1`: the EC50 in assay [1] is 21.5 nM; in assay [2], 64 nM.
As to `CNCCc1ccc(Oc2ccc(O)cc2)c(I)c1`, the half-maximal effective concentration (EC50) came out at 221 nM in assay [1] and 18 nM in assay [2].
In assay [1], `NCCc1ccc(Oc2ccc(O)c(I)c2)c(I)c1` came in with an EC50 of 1000 nM.
Take `CNCCc1ccc(OCc2ccccc2)c(I)c1`: the EC50 in assay [1] was found to be 106 nM; in assay [2] it was 68 nM.
The like results for `NCCc1ccc(Oc2cc(I)c(O)c(I)c2)c(I)c1` were, in that order, over 1000 nM and over 1000 nM.
With `CCCCNCCc1ccc(OCc2ccccc2)cc1`, the EC50 in assay [1] and in assay [2] was over 1000 nM in each case.
On to `NCCc1ccc(OCCCCc2ccccc2)cc1`, for which the EC50 worked out at 80 nM in assay [1] and 43 nM in assay [2].
Regarding `CNCCc1ccc(Oc2ccc(F)cc2)c(I)c1`, the EC50 in assay [1] is 32.5 nM; in assay [2], 2.7 nM. In the assay with Mus musculus [4], the result was Active.
For `CNCCc1ccc(OCc2ccc(C(F)(F)F)cc2)cc1`, the EC50 in assay [1] was found to be 12 nM; in assay [2], 61 nM. Also, the result in the assay with Mus musculus [4] was Active.
For `NCCc1ccc(OCc2c(F)c(F)c(F)c(F)c2F)cc1`, the EC50 in assay [1] and in assay [2] was over 1000 nM each time.
`NCCc1ccc(Oc2cc(I)c(O)c(I)c2)cc1`: the EC50 in assay [1] and in assay [2] was over 1000 nM in each case.
Take `CNCCc1ccc(Oc2ccc(C(F)(F)F)cc2)c(I)c1`: the EC50 in assay [1] and in assay [2] was over 1000 nM throughout.
On to `NCCc1ccc(Oc2ccc(O)cc2)cc1` [THYRONAMINE], for which the half-maximal effective concentration (EC50) in assay [1] stood at 1000 nM.
Turning to `NCCc1ccc(OCCc2ccccc2)cc1`, the EC50 turned out to be 207 nM in assay [1] and 203 nM in assay [2].
`NCCc1ccc(OCc2ccc(C(F)(F)F)cc2)cc1`: the EC50 in assay [1] is 20.2 nM; in assay [2] it was 55 nM.
For the compound `OCCc1ccc(Oc2ccc(O)cc2)c(I)c1`, the EC50 in assay [1] and in assay [2] was over 1000 nM throughout.
